# Experimental data reported in PubChem BioAssay.
# Calls of active or inactive are those of the source.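 Rule for the calls, unless noted: active = mean duplicate potentiation above the buffer control mean plus 5 SD of buffer wells; inactive = the rest.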
# Columns and labels:
# [1] = nonspecific flux increase, KCNQ1-free cells – parental CHO cells, counter-screen for KCNQ1 potentiator project (AID 493006;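 active = duplicate-averaged activation above buffer control mean plus 5 SD of those controls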); conditions: parental CHO-K1 cells, FluxOR thallium flux, at 10 µM; hits give high values
# Summary of the method: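 Assay system: Untransfected host CHO-K1 cells with FluxOR thallium dye | Probe or stimulus: Potassium/thallium depolarization pulse | Schedule: Overnight 37 °C plating, 90 min RT dye, 20 min compound | Detection: Kinetic thallium-flux fluorescence | Read-out: Max-minus-min fluorescence over baseline, percent of buffer-to-R-L3 span | Benchmarks: Low control buffer, high control R-L3 activator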
# [2] = target: Potassium voltage-gated channel subfamily KQT member 1 (Homo sapiens) (UniProt P51787); assay: enhancement of KCNQ1 channel thallium flux – FluxOR thallium flux, CHO cells, duplicates, confirmation (AID 493007;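 active = potentiation averaged over duplicate wells exceeding buffer-only control mean by more than 3 SD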;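 for outcome: cells depolarized by a potassium plus thallium sulfate stimulus after compound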); conditions: KCNQ1 cell line, FluxOR thallium flux fluorescence, at 10 µM; hits give high values, % of reference activator effect, buffer zero
# Summary of the method: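 Material: KCNQ1-expressing CHO cell line; Incubation: FluxOR dye loading 90 min, compound exposure 20 min, room temperature; Detection: FluxOR Tl+ flux fluorescence, 10 s baseline plus 110 s recording; Read-out: percent activation between buffer and R-L3 responses; Control set: buffer-only wells as 0% and R-L3 activator as 100%; Replication: duplicate wells per compound.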
# [3] = target: Potassium voltage-gated channel subfamily KQT member 2 (Rattus norvegicus) (UniProt O88943); assay: KCNQ2 thallium flux enhancement – KCNQ2-CHO-K1 cells, selectivity assay for KCNQ1 potentiator project (AID 493009); conditions: FluxOR thallium flux fluorescence, at 10 µM; hits give high values, scaled: buffer 0, activator control 100;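 note: assay conditions were tuned for KCNQ1 rather than KCNQ2 modulators; signal is max minus min fluorescence divided by baseline after thallium stimulus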
# [4] = target: Potassium voltage-gated channel subfamily KQT member 1 (Homo sapiens) (UniProt P51787); assay: KCNQ1 activators by electrophysiology – IonWorks patch clamp, KCNQ1-CHO cells, orthogonal assay for KCNQ1 potentiator project, confirmation (AID 493184;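 active = current rise at least 3 SD above the untreated control mean in each of two repeat wells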); conditions: automated patch clamp current, at 10 µM; hits give high values
# Summary of the method: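 assay system = KCNQ1-expressing CHO cells | medium = external bath solution at pH 7.4 | probe or stimulus = 2,000 ms depolarization, -90 to +40 mV | compound dosing = 10 µM final, single point | measured by = automated voltage clamp, amphotericin B perforated patch | measure = percent current increase versus pre-compound level | replication = duplicates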
# [5] = target: Potassium voltage-gated channel subfamily E member 1 (Homo sapiens) + Potassium voltage-gated channel subfamily KQT member 1 (Homo sapiens) (UniProt P15382+P51787); assay: KCNQ1-E1 channel activation – thallium flux, CHO-K1 KCNQ1/E1 cells, selectivity assay for KCNQ1 potentiator project, confirmation (AID 493186;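 active = mean duplicate activation above the buffer control mean plus 5 SD of those controls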); conditions: FluxOR thallium flux, at 10 µM; hits give high values
# Summary of the method: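 Test system – CHO-K1 cells with KCNQ1/E1 · Measured by – FluxOR Tl+ flux fluorescence, kinetic read · Controls – buffer low control, R-L3 high control · Times – dye 90 min, compound 20 min, room temperature · Replication – duplicate wells per compound · Doses – one test concentration · Evaluation – fluorescence rise relative to baseline, as percent of R-L3 response above buffer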
# Chain of Potassium voltage-gated channel subfamily E member 1 (Homo sapiens) + Potassium voltage-gated channel subfamily KQT member 1 (Homo sapiens) (P51787 whole entry, looked up): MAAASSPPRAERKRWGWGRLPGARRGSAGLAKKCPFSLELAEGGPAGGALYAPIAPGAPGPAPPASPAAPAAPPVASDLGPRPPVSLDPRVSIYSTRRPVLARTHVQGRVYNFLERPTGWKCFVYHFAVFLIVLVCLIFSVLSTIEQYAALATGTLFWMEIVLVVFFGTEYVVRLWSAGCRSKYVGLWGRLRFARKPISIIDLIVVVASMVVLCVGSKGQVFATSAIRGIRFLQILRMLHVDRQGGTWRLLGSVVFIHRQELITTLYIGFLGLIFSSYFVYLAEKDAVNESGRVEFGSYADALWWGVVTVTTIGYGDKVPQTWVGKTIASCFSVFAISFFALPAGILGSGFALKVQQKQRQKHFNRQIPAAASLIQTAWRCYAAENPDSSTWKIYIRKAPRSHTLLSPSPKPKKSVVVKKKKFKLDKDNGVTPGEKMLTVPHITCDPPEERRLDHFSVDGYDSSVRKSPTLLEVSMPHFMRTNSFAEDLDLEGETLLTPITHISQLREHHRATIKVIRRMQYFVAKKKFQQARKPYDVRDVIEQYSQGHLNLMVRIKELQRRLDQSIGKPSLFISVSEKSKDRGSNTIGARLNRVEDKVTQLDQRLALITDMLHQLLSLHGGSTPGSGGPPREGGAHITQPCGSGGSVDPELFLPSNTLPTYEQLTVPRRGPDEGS
# Chain of Potassium voltage-gated channel subfamily KQT member 1 (Homo sapiens) (P51787 whole entry, looked up): as above
# Chain of Potassium voltage-gated channel subfamily KQT member 2 (Rattus norvegicus) (O88943 whole entry, looked up): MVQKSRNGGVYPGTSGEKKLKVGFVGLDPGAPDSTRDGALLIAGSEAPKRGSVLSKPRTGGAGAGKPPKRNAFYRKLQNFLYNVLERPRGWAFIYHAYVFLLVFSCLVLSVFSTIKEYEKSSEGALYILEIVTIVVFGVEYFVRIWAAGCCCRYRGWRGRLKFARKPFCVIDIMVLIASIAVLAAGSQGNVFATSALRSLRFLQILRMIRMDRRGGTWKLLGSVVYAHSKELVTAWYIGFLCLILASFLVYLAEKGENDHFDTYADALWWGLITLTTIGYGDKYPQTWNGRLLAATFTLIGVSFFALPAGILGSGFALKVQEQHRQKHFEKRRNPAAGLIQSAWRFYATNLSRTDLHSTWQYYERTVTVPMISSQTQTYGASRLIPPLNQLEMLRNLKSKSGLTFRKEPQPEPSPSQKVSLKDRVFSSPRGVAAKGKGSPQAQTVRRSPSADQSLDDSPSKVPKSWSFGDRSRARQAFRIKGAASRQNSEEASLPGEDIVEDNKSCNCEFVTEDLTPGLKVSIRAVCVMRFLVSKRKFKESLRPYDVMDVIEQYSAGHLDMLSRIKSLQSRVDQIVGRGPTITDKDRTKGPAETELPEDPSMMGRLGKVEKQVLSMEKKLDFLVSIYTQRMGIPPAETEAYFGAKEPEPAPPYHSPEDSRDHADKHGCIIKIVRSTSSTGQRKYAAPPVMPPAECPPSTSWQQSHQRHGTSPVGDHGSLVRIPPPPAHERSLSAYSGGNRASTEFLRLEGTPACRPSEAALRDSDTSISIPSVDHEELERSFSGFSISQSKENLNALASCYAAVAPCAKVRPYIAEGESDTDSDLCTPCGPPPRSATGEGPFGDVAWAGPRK
Compound,outcome [1],outcome [2],outcome [3],outcome [4],outcome [5],potentiation [2],potentiation [3],activation [5]
O=C(c1ccc(-c2ccccc2)cc1)C1CCCN(C(=O)Cn2cncn2)C1 (stereo not given),inactive,inactive,inactive,inactive,inactive,,,
S=c1nc[nH]c2c1sc1nc(N3CCOCC3)c3c(c12)CCCC3,inactive,,inactive,inactive,inactive,105% (active),,
O=C(N/C(=C\c1ccc([N+](=O)[O-])cc1)C(=O)N1CCCCC1)c1ccco1,inactive,inactive,inactive,inactive,inactive,,,
O=C(NC(=S)Nc1ccccc1N1CCCC1)c1ccc(-c2cccc([N+](=O)[O-])c2)o1,inactive,inactive,inactive,inactive,inactive,,,
CCOC(=O)c1c(C)nc2sc3c(=O)n(-c4ccc(OC)cc4)cnc3c2c1-c1ccc(OC)cc1,inactive,inactive,inactive,inactive,inactive,,,
COCCn1c(C)cc(C(=O)COC(=O)c2ccc([N+](=O)[O-])o2)c1C,inactive,,inactive,inactive,inactive,22.5% (active),,
Oc1c(/C=N/c2ccccn2)sc2ccccc12,inactive,,inactive,inactive,inactive,18% (active),,
Cc1ccc(S(=O)(=O)Nc2cccc3ncccc23)s1,inactive,,,inactive,inactive,19.5% (active),168% (active),
CCOC(=O)N1CCC(N2C(=O)c3ccc(C(=O)NCCC(C)C)cc3C2=O)CC1,inactive,,,inactive,inactive,69% (active),150% (active),
O=[N+]([O-])c1cccc(/C=N/Nc2nc(NCc3ccccc3)nc(N3CCOCC3)n2)c1O,inactive,inactive,inactive,inactive,inactive,,,
Cc1ccc(-c2noc(CNS(=O)(=O)c3ccccc3)n2)cc1,inactive,inactive,inactive,inactive,inactive,,,
CC1(c2ccc(OC(F)F)cc2)NC(=O)N(CC(=O)Nc2ccc3c(c2)OCO3)C1=O (stereo not given),inactive,inactive,inactive,inactive,inactive,,,
CCn1c(CCNC(=O)c2ccc(Cl)cc2Cl)n[nH]c1=S,inactive,inactive,inactive,inactive,inactive,,,
Cc1nc(-c2ccc(NC(=O)Cc3ccccc3)cc2)cs1,inactive,inactive,inactive,inactive,inactive,,,
COc1cc(C(=O)Nc2ccc3c(c2)nc(C)n3C)cc(OC)c1OC,inactive,inactive,inactive,inactive,inactive,,,
Cc1ccc(C(=O)NC(=S)N2CCN(c3ccccc3F)CC2)cc1,inactive,inactive,inactive,inactive,inactive,,,
CCC1(CC)Cc2ccccc2-c2[nH]c(=S)[nH]c(=O)c21,inactive,inactive,inactive,inactive,inactive,,,
Cc1ccc(Nc2ccc([N+](=O)[O-])cn2)cc1Cl,inactive,inactive,,inactive,inactive,,144% (active),
COC(=O)c1sccc1NS(=O)(=O)c1ccc(F)cc1F,inactive,inactive,inactive,inactive,inactive,,,
Cc1nn(Cc2ccc(Cl)cc2)c(C)c1NC(=O)c1cc(-c2ccco2)on1,inactive,inactive,inactive,inactive,inactive,,,

Compound,outcome [1],outcome [2],outcome [3],outcome [4],outcome [5],potentiation [2],potentiation [3],activation [5]
Cn1c(O)c(N=NC(=S)Nc2ccccc2F)c2cc(S(=O)(=O)N3CCOCC3)ccc21,inactive,inactive,inactive,inactive,inactive,,,
O=C(Nc1nc(-c2cc(F)ccc2F)cs1)c1ccccn1,inactive,inactive,inactive,inactive,inactive,,,
CC1CN(C(=S)NC(=O)c2ccco2)CC(C)O1 (stereo not given),inactive,inactive,inactive,inactive,inactive,,,
O=C(NCC1CCCO1)c1cccc(Oc2ccccc2)c1 (stereo not given),inactive,inactive,inactive,inactive,inactive,,,
Oc1c(Cl)cc(Cl)cc1/C=N/NC(=S)NC1CC2C=CC1C2 (stereo not given),inactive,inactive,inactive,inactive,inactive,,,
CCCC(=O)N(Cc1cccnc1)c1nc2c(OC)ccc(Cl)c2s1,inactive,,inactive,inactive,inactive,51.5% (active),,
O=C(CSc1nnc(-c2ccccn2)n1-c1ccc(Cl)cc1)Nc1ccc2c(c1)OCO2,inactive,inactive,inactive,inactive,inactive,,,
CCOC(=O)c1cc(C)sc1NC(=O)CN1CCN(C(=O)c2ccco2)CC1,inactive,,inactive,inactive,inactive,17.5% (active),,
CCSc1nnc(-c2ccncc2)n1Cc1ccccc1,inactive,inactive,inactive,inactive,inactive,,,
C=CCNC(=S)Nc1nc2c(cc1C(=O)OCC)CCCC2,inactive,,inactive,inactive,inactive,39% (active),,
Cc1ccc(C)c(NC(=S)NNC(=O)c2csc3c2CCCC3)c1,inactive,,inactive,inactive,inactive,20.5% (active),,
CN(C)c1ccnc(N(Cc2ccccc2)Cc2ccccc2)c1C#N,inactive,inactive,inactive,inactive,inactive,,,
O=C(NC(=S)N1CCCCCC1)c1ccccc1Cl,inactive,,,inactive,inactive,25% (active),146% (active),
NC(=Nc1ccc(Cl)cc1)c1ccccc1,inactive,inactive,inactive,inactive,inactive,,,
O=c1c2ccccc2[nH]c(=S)n1C1CCCCC1,inactive,inactive,inactive,inactive,inactive,,,
COc1cc2c(cc1OC)CN(CCC(=O)c1ccc(Br)cc1)CC2,inactive,inactive,inactive,inactive,inactive,,,
CC(C)(C)NCC(O)CON=C1c2ccccc2-c2ccccc21 (stereo not given),inactive,inactive,inactive,inactive,,,,15.2% (active)
Cc1ccc(NC2=C(Cl)C(=O)OC2OC(=O)c2ccc(C)cc2)cc1 (stereo not given),inactive,inactive,inactive,inactive,inactive,,,
COc1cc(-c2noc(C)c2-c2ccc(N(C)C)nc2)cc(OC)c1OC,inactive,inactive,inactive,inactive,inactive,,,
S=C(NCCc1ccccc1)N1CCn2cccc2C1c1cccnc1 (stereo not given),inactive,,inactive,inactive,inactive,18.5% (active),,

Compound,outcome [1],outcome [2],outcome [3],outcome [4],outcome [5],potentiation [2],potentiation [3],activation [5]
CC(Oc1ccc2ccccc2c1)C(=O)NNC(=S)NC(=O)c1ccco1 (stereo not given),inactive,,,inactive,,93% (active),214% (active),15.3% (active)
O=C(N/N=C/c1ccc2cccc(OCc3ccccc3)c2n1)c1ccc(Br)cc1,inactive,,inactive,inactive,inactive,23% (active),,
Cc1ccc(-c2nnc(SCC(=O)N/N=C/c3ccccc3C(=O)O)n2-c2ccc(Cl)cc2)cc1,inactive,inactive,inactive,inactive,inactive,,,
CCCCOC(=O)c1ccc(NC(=S)NC(=O)c2ccco2)cc1,inactive,inactive,inactive,inactive,inactive,,,
O=C(O)CCn1c(-c2ccccc2)cc2ccccc21,inactive,inactive,inactive,inactive,inactive,,,
Cc1onc(-c2ccccc2)c1C(=O)NC(=S)Nc1sc2c(c1C#N)CCCC2,inactive,,inactive,inactive,inactive,31.5% (active),,
CCN(CC)CCCNC(=O)c1c(O)c2cc(F)cc3c2n(c1=O)C(C)CC3 (stereo not given),inactive,inactive,inactive,inactive,inactive,,,
O=C(Nc1nnc(-c2ccco2)o1)c1ccc(Cl)cc1,inactive,inactive,,inactive,inactive,,148% (active),
C=CS(=O)(=O)c1sc(Cl)c(N2CCOCC2)c1[N+](=O)[O-],inactive,,inactive,inactive,inactive,19% (active),,
Cc1cccc(Cn2c(O)c(N=NC(=S)Nc3ccccc3F)c3ccccc32)c1,inactive,,,inactive,inactive,22.5% (active),148% (active),
COc1cc(NC(=S)N2CCC(C(O)(c3ccccc3)c3ccccc3)CC2)cc(OC)c1,inactive,,,inactive,inactive,20.5% (active),156% (active),
CC(C)CC(=O)Nc1nnc(SCC(=O)NCc2ccco2)s1,inactive,inactive,inactive,inactive,inactive,,,
CCC(C)NCC(=O)Nc1sc2c(c1C(N)=O)CCC2 (stereo not given),inactive,inactive,inactive,inactive,inactive,,,
CCOc1ccc(NC(=O)c2ccc(N)cc2)cc1,inactive,inactive,inactive,inactive,inactive,,,
CC(=O)Nc1ccc(NC(=O)CSC2=NS(=O)(=O)c3cc(Cl)ccc3N2)cc1,inactive,inactive,inactive,inactive,inactive,,,
O=C(CC1(O)C(=O)N(Cc2ccccc2)c2ccccc21)c1ccncc1 (stereo not given),inactive,,,inactive,inactive,27.5% (active),146% (active),
Cc1cc(NC(=O)CSCC(=O)OC(C)C(=O)N(C)Cc2ccccc2)no1 (stereo not given),inactive,,inactive,inactive,inactive,28% (active),,
Cc1[nH]c(=S)c(C#N)c(C)c1Cc1ccc(Cl)cc1Cl,inactive,inactive,inactive,inactive,inactive,,,
Cc1cccc(/N=C/c2sc3ccccc3c2O)n1,inactive,inactive,inactive,inactive,inactive,,,
CCOC(=O)c1ccc(N2C(=O)C3ON(c4ccccc4)C(c4ccco4)C3C2=O)cc1 (stereo not given),inactive,inactive,inactive,inactive,inactive,,,
